DAX1 inh-1: DAX1 (NR0B1) inhibition, primary screen | AID 652010 | hit rate 1.1% among 370,000 | inhibition, % at 6.8 µM | HEK293T StAR-luciferase reporter, SF-1/DAX-1 repression relief;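 active means inhibition above the mean over all tested compounds plus 3 SD, cut at about 3.6% in these data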;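 further: higher inhibition means more luminescence from relief of DAX-1 repression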
NR2E3 ag-1: human photoreceptor-specific nuclear receptor agonism | Q9Y5X4 | inhibition of corepressor binding, % at 3.98 µM | CHO-S Gal4-NCOR/VP16-NR2E3 two-hybrid, luciferase | AID 602229 | hit rate 0.35% among 360,000;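 active means inhibition above the mean of all tested compounds plus 3 SD, cut at about 70% in these data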;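 further: higher means lower luciferase signal from less NR2E3 corepressor binding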
SMARCA2 act: increases SMARCA2 function in MMTV reporter cells. MG213 cells, MMTV-luciferase reporter, dexamethasone, overnight. activation, % at 9.1 µM. hit rate 1% among 370,000. AID 652017; in the data active means activation above about 7.8%
NR2E3 ag-2: activates human photoreceptor nuclear receptor NR2E3 | hit rate 0.12% among 320,000 | Q9Y5X4 | inhibition of corepressor binding, % at 4.78 µM | GST-NR2E3/biotin-RetCOR TR-FRET, 1536-well | AID 2300;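 active means percent inhibition above the cutoff of mean plus 3 SD of all tested compounds, set per screening campaign, cut at about 20% in these data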
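Assay system: NR2E3–RetCOR corepressor complex. Quantity: 1.35 nM GST-NR2E3. Buffer or medium: pH 7.5 Tris-based buffer. Reagent: biotinylated RetCOR corepressor at 7 nM final. Schedule: 5 h at 4 °C. Detection: TR-FRET, emission read at 617 and 671 nm. Replicates: one well per compound, singlicate testing.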
GASC-1 inh: blocks human GASC-1 demethylase activity; AID 2099; hit rate 0.069% among 330,000; inhibition, % at 2.35 µM; Q9H3R0; GST-JMJD2C(1-420) H3K9me3 demethylation, DELFIA europium;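 active means more than half of a compound's replicate wells show inhibition beyond 50%, single wells judged on their own value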;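 further: signal counts dimethyl H3K9 product captured on neutravidin plate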
DAX1 inh-2: inhibits human nuclear receptor DAX1 | P51843 | HEK293 Gal4-DAX1 luciferase reporter, luminescence | inhibition, % at 6.75 µM | hit rate 0.99% among 340,000 | AID 504766;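 active means inhibition above the mean over all tested compounds plus 3 SD, cut at about 4.2% in these data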;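 further: inhibition shows as a rise in luminescence from relieved DAX1 repression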
Target sequence (P51843 207-470 limits assumed): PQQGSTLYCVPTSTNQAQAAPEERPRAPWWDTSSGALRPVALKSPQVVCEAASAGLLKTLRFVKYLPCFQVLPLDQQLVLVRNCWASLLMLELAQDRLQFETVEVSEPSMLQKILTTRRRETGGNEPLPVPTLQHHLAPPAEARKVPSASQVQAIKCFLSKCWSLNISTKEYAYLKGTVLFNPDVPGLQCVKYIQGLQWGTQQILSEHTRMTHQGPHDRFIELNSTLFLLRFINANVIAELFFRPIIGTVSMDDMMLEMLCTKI
DAX1 conf: NR0B1 (human) inhibition, confirmation; inhibition, % at 6.8 µM; shares compounds with DAX1 inh-1; HEK293T StAR-promoter luciferase reporter, SF-1/DAX-1 repression; hit rate 87% among 2,400; AID 652134;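 active means inhibition above the average of every tested compound plus 3 SD, cut at about 3.8% in these data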;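 further: active compounds raise luminescence by relieving repression of the StAR reporter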
SF1 AF2mut Luc: nonselective inhibitor or artifact in SF-1 mutant DAX1 counter-screen; shares compounds with DAX1 inh-1; HEK293 StAR-luciferase, SF-1 AF2 mutant, luminescence; inhibition, % at 6.8 µM; hit rate 78% among 2,400; AID 652136;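 active means inhibition above the mean of all tested compounds plus 3 SD, cut at about 3% in these data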
Hits are given with their value; i = inactive; nt = no result given. Most compounds without a hit are left out; they make up all but 3.2% or so of the library.

SMILES | DAX1 inh-1 | NR2E3 ag-1 | SMARCA2 act | NR2E3 ag-2 | GASC-1 inh | DAX1 inh-2 | DAX1 conf | SF1 AF2mut Luc
Cc1ccc(NC(=O)CCC(=O)c2cccs2)c(Br)c1 | 8.0 | i | i | i | i | i | 7.6 | 5.5
CC(C)(C)C1=CC(=Nc2ccccc2N)C=C(C(C)(C)C)C1=O | 4.6 | i | i | i | i | i | i | i
COC(=O)C1CN(Cc2ccc(OC)cc2)CCS(=O)(=O)N1Cc1ccc(OC)cc1 (stereo not given) | i | nt | i | nt | nt | nt | nt | nt
Cc1c(C(=O)Nc2ccccc2)csc1-c1ccccc1 | 6.0 | i | i | i | i | i | 16.0 | 5.6
Cc1ccc(C(=O)NCC(=O)Nc2cc(C)ccn2)cc1 | 4.8 | i | i | i | i | i | 6.8 | 4.5
c1ccc(N=NC2=NN(c3ccccc3)CS2)cc1 | 6.5 | i | i | nt | nt | i | 7.0 | 3.4
CC(=O)c1c(C)[nH]c(C(=O)OCC(=O)Nc2ccc(Cl)c(S(=O)(=O)N(C)C)c2)c1C | i | i | i | i | i | i | nt | nt
CC(O)CNc1nc2c(c(=O)n(Cc3cccc(Cl)c3)c(=O)n2C)n1C (stereo not given) | i | i | i | i | i | i | nt | nt
CN1C(=O)C(c2cn(C)c3ccccc23)(c2cn(C)c3ccccc23)c2ccccc21 | i | nt | i | nt | nt | nt | nt | nt
Cc1ccc(C(=O)Nc2ccc3c(c2)OCO3)cc1Cl | 11 | i | i | i | i | 4.8 | 11 | 6.6
Cc1ccn2cc(-c3cc4ccccc4oc3=O)nc2c1 | 12 | i | i | nt | nt | i | 12 | 4.7
O=[N+]([O-])c1cccnc1Oc1ccc(F)cc1 | i | i | i | i | i | i | nt | nt
CCc1nnc(NS(=O)(=O)c2ccc(NC(=O)c3cccc(Br)c3)cc2)s1 | 4.5 | i | i | i | i | i | i | i
NS(=O)(=O)c1ccc(N/C=C/C(=O)c2ccc(Br)cc2)cc1 | i | i | i | i | i | i | nt | nt
CCc1cc2c(-c3ccccc3)cc(=O)oc2cc1OC(=O)c1cccs1 | i | i | i | i | i | i | nt | nt
COc1cc(SC)ccc1C(=O)Nc1nccs1 | 4.7 | i | i | i | i | i | 15.2 | 5.6
O=C(O)c1ccc(N/N=C/C(Br)=C/c2ccccc2)cc1 | 5.2 | i | i | i | i | i | 13 | 4.2
COc1cc(/C=C2\CCC/C(=C\c3ccc(O)c(OC)c3)C2=O)ccc1O | i | i | i | i | i | i | nt | nt
CCOC(=O)C1(C)NC(c2ccc(N(C)C)cc2)C2C(=O)N(c3ccc(OC)cc3)C(=O)C21 (stereo not given) | i | i | i | i | i | i | nt | nt
CCOC(=O)[C@]12CCCC=C1N(Cc1ccco1)C(=O)[C@H](CC(=O)NCc1ccccc1)C2 | 4.7 | i | i | nt | nt | nt | i | i
O=C(c1ccc2c(Cl)c3c(nc2c1)CCCC3)N1CCC(N2CCCCC2)CC1 | 9.0 | i | i | i | i | i | 7.0 | 6.1
O=C(CCCc1ccccc1)N1CCc2ccccc21 | 6.2 | i | i | i | i | i | 17.4 | 6.7
COc1ccc(-n2cnc3cc(NC(=O)c4ccco4)ccc32)cc1 | nt | i | nt | i | i | i | nt | nt
O=C(c1cc([N+](=O)[O-])ccc1N1CCOCC1)N1CCN(c2ccccc2)CC1 | 14 | i | i | i | i | i | 17 | i
O=C(/C=C/c1cccs1)Nc1scc(-c2ccccc2)c1C(=O)O | 4.7 | i | i | nt | i | i | 7.3 | 3.6
SMILES | DAX1 inh-1 | NR2E3 ag-1 | SMARCA2 act | NR2E3 ag-2 | GASC-1 inh | DAX1 inh-2 | DAX1 conf | SF1 AF2mut Luc
O=C(NCC1CC1)Nc1ccccc1F | i | i | i | i | i | i | nt | nt
c1ccc(Cc2c(C3CCCCC3)nc3c4ccccc4ccn23)cc1 | 6.1 | i | i | nt | nt | nt | 6.1 | 4.0
CCOc1cc(CNCc2ccccc2)ccc1OCc1ccc(Cl)cc1 | i | i | i | i | i | i | nt | nt
Cc1ccccc1S(=O)(=O)N1CCC(c2nc3ccccc3o2)CC1 | i | nt | i | nt | nt | nt | nt | nt
Cc1ccnc(NC(c2ccccc2)c2ccc3cccnc3c2O)c1 (stereo not given) | i | i | i | nt | nt | i | nt | nt
COc1ccc2c(c1)CCCN2C(=O)C1CCCN(S(=O)(=O)c2cc(OC)ccc2OC)C1 (stereo not given) | i | nt | i | nt | nt | nt | nt | nt
O=C(NC1CCCCC1)C(=O)c1c[nH]c2ccccc12 | 6.5 | i | i | i | i | i | 8.5 | 5.5
O=C(COc1ccc(Cl)cc1Cl)Nc1cccc(-c2ccc(N3CCOCC3)nn2)c1 | i | i | i | nt | i | i | nt | nt

Screening results: PubChem, several laboratories
